Only some compounds are listed: those with a hit (about 1.3% of all), similar ones and a draw of the others.
HGIII-sPLA2 inh = Blocks human group III sPLA2 activity. inhibition, % at 12.2 µM. AID 743126. QFRET BODIPY PC-A2 liposome hydrolysis, fluorescence. 370,000 tested, 0.56% active;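 active = inhibition above mean plus 3 SD of compounds lying within the high and low control bounds, cut at about 19% in these data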
Target sequence (Q9NZ20 whole entry, looked up): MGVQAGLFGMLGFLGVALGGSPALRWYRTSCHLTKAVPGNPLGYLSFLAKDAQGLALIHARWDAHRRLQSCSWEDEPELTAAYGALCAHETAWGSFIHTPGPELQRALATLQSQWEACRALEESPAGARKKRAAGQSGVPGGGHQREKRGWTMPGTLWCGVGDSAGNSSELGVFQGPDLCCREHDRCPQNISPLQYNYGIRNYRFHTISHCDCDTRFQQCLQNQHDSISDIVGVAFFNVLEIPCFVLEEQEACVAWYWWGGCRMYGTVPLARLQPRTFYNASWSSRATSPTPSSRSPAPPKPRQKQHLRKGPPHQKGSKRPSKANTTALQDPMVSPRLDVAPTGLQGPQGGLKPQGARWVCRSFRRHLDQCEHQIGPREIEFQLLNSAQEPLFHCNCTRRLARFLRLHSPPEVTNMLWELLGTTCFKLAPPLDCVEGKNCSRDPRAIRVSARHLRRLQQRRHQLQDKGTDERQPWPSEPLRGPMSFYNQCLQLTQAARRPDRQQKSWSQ
Efflux pump mplx = blocks antifungal efflux pumps in multiplex yeast assay; S. cerevisiae Candida pump triplex, Nile Red efflux; inhibition, % at 10 µM; 330,000 tested, 0.44% active;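 active = plate passing quality check with inhibition over a set limit, or well fluorescence over plate mean plus 4 SD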;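 note: Nile Red retained in pooled yeast measured as flow cytometry median fluorescence; higher means more Nile Red kept so more efflux inhibition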
MT1-MMP act inh = blocks activation of human MT1-MMP. HT1080 RFP-PRO-GFP cells, GFP/RFP ratio fluorescence, overnight; percent of plate control window, DMSO zero. P50281. GFP/RFP ratio change, % at 20 µM. 360,000 tested, 0.061% active. AID 651647;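 active = GFP/RFP ratio change of at least 30% with cell ATP level not reduced by more than half and red fluorescence within 50% of control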
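Test system: HT1080 cells expressing an RFP-PRO-GFP fluorescent reporter construct / Compound dosing: single-point 20 µM compound, 1% DMSO / Schedule: cells overnight before dosing, compound overnight, 37 °C, 5% CO2 / Evaluation: GFP/RFP fluorescence ratio / Control set: DMSO and RFP-L50D-GFP cell wells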
TAG inh = inhibitors of triacylglycerol accumulation; H9c2 cells, Nile Red lipid (TAG) fluorescence; cells loaded with 200 µM oleic acid; inhibition, % at 12.5 µM; 230,000 tested, 0.66% active; AID 651582;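 active = pattern-corrected inhibition of lipid staining of at least 50% with the nuclear-stain viability signal not falling by more than 50%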
MT1-MMP act val = blocks activation of human MT1-MMP in validation testing; HT1080 RFP-PRO-GFP cells, GFP and RFP fluorescence ratio, overnight; inhibition, % at 20 µM; shares compounds with MT1-MMP act inh; 200 tested, 10% active; AID 652235;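 active = inhibition of at least 50% in the primary cell screen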
Each line names hits and unclear results; the compound was inactive in the other large screens (follow-up assays come after a bar, where shown).

CCCc1cc(=O)[nH]c(SCC(=O)N2c3ccccc3CC2C)n1 (configuration not stated)	none
Cc1ccc(C2CC(=O)Oc3cc(O)ccc32)cc1 (configuration not stated)	MT1-MMP act inh 38 | MT1-MMP act val inactive
O=c1[nH]cnc2sc(-c3ccccc3)cc12	MT1-MMP act inh 34 (no result: TAG inh) | MT1-MMP act val inactive
CCOC(=O)C1CC(=O)c2cc(OC)c(OC)cc2C1 (configuration not stated)	none (no result: TAG inh)
COc1ccc(CNC(=S)Nc2cccc(C)c2C)cc1	none (no result: TAG inh)
CN(C)c1ccc(N=Cc2cccn2C)cc1	MT1-MMP act inh 39 (no result: TAG inh) | MT1-MMP act val inactive
CN1/C(=C\C(=O)c2cncc(Br)c2)C(C)(C)c2ccccc21	MT1-MMP act inh 31 | MT1-MMP act val inactive
CC[n+]1c(/C=C/Nc2ccccc2)sc2ccccc21	MT1-MMP act inh 38 | MT1-MMP act val inactive
O=C(Oc1cccc(Br)c1)c1cccnc1	none
COc1ccc(C#Cc2cnc3c(c2)C(=O)N([C@@H](C)CO)C[C@@H](C)[C@@H](CN(C)CC2CCOCC2)O3)cc1	none (no result: Efflux pump mplx)
C[C@H](O)[C@@H]1CN2CCc3c([nH]c4c(-c5ccc6c(c5)OCO6)cccc34)[C@@H]2C[C@@H]1N(C)C(=O)c1ccccc1F	none (no result: Efflux pump mplx, MT1-MMP act inh, TAG inh)
CCNc1c(C(=O)O)ccc2c1C(=O)c1ccccc1C2=O	none
COc1ccccc1N1CCN(C(=O)c2ccc3c(c2)nc(C)n3-c2cc(OC)c(OC)c(OC)c2)CC1	none (no result: Efflux pump mplx, MT1-MMP act inh, TAG inh)
C=CCOC(=O)N[C@@H](c1coc2ccccc2c1=O)[C@@H](C)/C=C/CC(=O)OC	none (no result: Efflux pump mplx, MT1-MMP act inh, TAG inh)
CN(CCOc1ccc(Cl)cc1)CC(O)c1ccccc1 (configuration not stated)	none (no result: TAG inh)
COc1ccc2c(c1)CCCN2C(=O)C1CCCN(S(=O)(=O)c2cccs2)C1 (configuration not stated)	none (no result: Efflux pump mplx, MT1-MMP act inh, TAG inh)
CCCN1/C(=C2/SC(=S)N(CC)C2=O)C=Cc2ccccc21	MT1-MMP act inh 40 | MT1-MMP act val inactive
Cc1cc(NC(=O)OC(C)(C)C)c(-n2nnnc2C(C(=O)c2ccccc2)N2CCOCC2)cc1C (configuration not stated)	none (no result: Efflux pump mplx, TAG inh)
O=C(O)c1cccc(N2C(=O)CSC2=S)c1	MT1-MMP act inh 36 (no result: TAG inh) | MT1-MMP act val inactive
Cc1cc2cc(CN3C(=O)c4ccccc4C3=O)ccc2n1C	MT1-MMP act inh 32 | MT1-MMP act val inactive
CC(=O)Oc1ccc2oc(/C=C/N(C)C)c([N+](=O)[O-])c2c1	MT1-MMP act inh 45 | MT1-MMP act val inactive
O=C(O)c1ccccc1C(=O)Nc1ccc(Nc2ccccc2)cc1	MT1-MMP act inh 33 (no result: Efflux pump mplx) | MT1-MMP act val inactive
O=C1c2ccccc2C(=O)c2c(O)c(O)cc(O)c21	MT1-MMP act inh 47 | MT1-MMP act val inactive
COc1cccc(C2=Nc3cccc4cccc(c34)N2)c1	MT1-MMP act inh 37 (no result: TAG inh) | MT1-MMP act val inactive
COc1cc(CCCN2CCNC[C@H]2Cc2ccc(O)cc2)cc(OC)c1OC	none
Cc1cc2cc(CNC(=S)Nc3ccc(OC(F)F)cc3)ccc2n1C	MT1-MMP act inh 47 | MT1-MMP act val inactive
CCOc1cc(C2NC(=S)NC(C)=C2C(=O)Nc2ccc(OC)cc2)ccc1O (configuration not stated)	none (no result: TAG inh)
CCn1cc([N+](=O)[O-])c(C(=O)Nc2ccn(C34CC5CC(CC(C5)C3)C4)n2)n1	none (no result: TAG inh)
CC(C)=Cc1oc2ccc([N+](=O)[O-])cc2c1N1CCOCC1	none
O=C1CSC(=S)N1CC1CCCO1 (configuration not stated)	MT1-MMP act inh 35 (no result: TAG inh) | MT1-MMP act val inactive
Cc1ccccc1C(=O)NN1C(=O)CSC1=S	none (no result: TAG inh)
CC1=NN(c2ccccc2)C(=O)C1N=Nc1ccc(N)cc1 (configuration not stated)	MT1-MMP act inh 53 | MT1-MMP act val 62
COc1ccccc1N=Nc1nc(-c2ccccc2)c(-c2ccccc2)[nH]1	MT1-MMP act inh 31 (no result: TAG inh) | MT1-MMP act val inactive
C/C=C/c1ccc2c(c1)O[C@H](CN(C)CC1CCOCC1)[C@@H](C)CN([C@H](C)CO)S2(=O)=O	none (no result: Efflux pump mplx)
O=C(NC(c1ccccc1)c1cnccn1)C1CCN(CCOc2ccc(Cl)cc2Cl)CC1 (configuration not stated)	none (no result: Efflux pump mplx)
O=C(O)c1cccc(N/N=C(\N=Nc2ccccc2)c2ccccc2)c1	none
ClCC1NCC(c2ccccc2Cl)c2c1[nH]c1ccccc21 (configuration not stated)	MT1-MMP act inh 37 | MT1-MMP act val inactive
CNC(=O)C1(C)Cc2c(-c3ccc(NC(C)=O)cc3)ccnc2O1 (configuration not stated)	none (no result: Efflux pump mplx)
O=S(=O)(Nc1ccc2ccccc2n1)c1ccccc1	none
CC(=O)/C=C1\N(C)c2ccc(C)cc2C1(C)C	MT1-MMP act inh 47 | MT1-MMP act val inactive
CN1C(=O)/C(=C2/C=Cc3ccccc3N2CCCS(=O)(=O)O)SC1=S	MT1-MMP act inh 42 | MT1-MMP act val inactive
COc1ccc2sc(/C=C/c3ccccc3O)[n+](C)c2c1	MT1-MMP act inh 34 (no result: Efflux pump mplx, TAG inh) | MT1-MMP act val inactive
CN(C)CC/C=C1/c2ccc(F)cc2Sc2ccc(Cl)cc21	none
CC(C)C[C@H]1COc2cc(N3CCOCC3)ccc2S(=O)(=O)N1	none (no result: Efflux pump mplx, MT1-MMP act inh, TAG inh)
Cc1ccc(S(=O)(=O)N(C)c2c(C)ccc(S(=O)(=O)NC(C)(C)C)c2C)cc1	none (no result: TAG inh)
O=C(c1cccc(Oc2ccccc2)c1)N1CCC(Oc2cccnc2)CC1	none (no result: Efflux pump mplx, MT1-MMP act inh, TAG inh)
CCCC1CC(=O)NC1(C(=O)OCC)C(=O)OCC (configuration not stated)	none (no result: Efflux pump mplx)
O=C(O)c1ccc(N=N/C(=N\Nc2ccc(C(=O)O)cc2)c2ccccc2)cc1	MT1-MMP act inh 31 | MT1-MMP act val inactive
C/C(=C/c1oc2ccc(O)cc2c1[N+](=O)[O-])N(C)C	MT1-MMP act inh 43 | MT1-MMP act val inactive
COC(=O)c1cc(-c2cccc(OC(F)(F)F)c2)c(=O)n2c1CCC2	none (no result: Efflux pump mplx, MT1-MMP act inh, TAG inh)
Cn1cc(C=O)c2cc(F)ccc21	none
CC1=NN(c2ccccc2)C(=O)/C1=C/C=C/C=C/N(C)C	MT1-MMP act inh 40 | MT1-MMP act val inactive
CNc1c(C(=O)O)ccc2c1C(=O)c1ccccc1C2=O	MT1-MMP act inh 34 (no result: TAG inh) | MT1-MMP act val inactive
CCOC(=O)c1c2c3c(c(Cl)ccc3[nH]c1=O)C(=O)c1ccccc1-2	MT1-MMP act inh 44 (no result: Efflux pump mplx, TAG inh) | MT1-MMP act val inactive
CCn1c(C)c(C2=CCN(S(=O)(=O)c3ccc(C)cc3)CC2)c2ccccc21	MT1-MMP act inh 31 | MT1-MMP act val inactive
CCSc1nc(=S)n(Cc2ccccc2)c(C)c1C(C)=O	MT1-MMP act inh 35 (no result: TAG inh) | MT1-MMP act val inactive
COc1ccc(C(=O)NCc2ccc3c(c2)cc(C)n3C)cc1	MT1-MMP act inh 31 | MT1-MMP act val inactive
CC(NC(=O)c1c(N)[nH]c(C(=O)c2ccc(Cl)cc2)c1-c1ccc(Br)cc1)c1cccc2ccccc12 (configuration not stated)	none (no result: Efflux pump mplx, MT1-MMP act inh, TAG inh)
CCOC(=O)c1ccccc1N1C(=O)CSC1=S	MT1-MMP act inh 30 (no result: TAG inh) | MT1-MMP act val inactive
O=S1(=O)CC2c3ccccc3CCN2CN1Cc1ccc(F)cc1 (configuration not stated)	none (no result: Efflux pump mplx, MT1-MMP act inh, TAG inh)
Cc1ccc(NC(=S)NCc2ccc3c(c2)cc(C)n3C)c(C)c1	MT1-MMP act inh 33 | MT1-MMP act val inactive
Cc1ccccc1C(=O)N/N=C/c1cccc2ccccc12	none (no result: TAG inh)
O=C1C2C3C=CC(C3)C2C(=O)N1CC1CCCO1 (configuration not stated)	none (no result: TAG inh)
Cc1cccc2c1NC1(CCCC1)CC2C (configuration not stated)	MT1-MMP act inh 30 | MT1-MMP act val inactive
Nc1nc(Cl)nc(N(c2ccccc2)c2ccccc2)n1	none
